In the library only some 2.5% were active in any assay of this set; here they are far more common.
DENV2 CPE rescue: DENV2-induced cell death inhibition. AID 651640. 350,000 compounds, 1.7% hits. DENV2-infected cells, cytopathic effect rescue, plate reader. CPE inhibition, % at 9.99 µM; in the data active means CPE inhibition above about 20%, passing the limit was not always enough; inconclusive means no clear call, values can overlap the other calls; tested in BHK-21 cells;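 further: 0% = median of neutral control wells and 100% = median of positive control wells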
PglD DTNB: PglD (C. jejuni) enzyme inhibition; purified PglD enzyme, DTNB colorimetric CoA detection; inhibition, % at 12.5 µM; AID 602405; 360,000 compounds, 0.098% hits; in the data active means inhibition above about 16%, passing the limit was not always enough; inconclusive means no clear call, values can overlap the other calls
ERAP1 HTS inh: blocks human ERAP1 aminopeptidase activity | inhibition, % at 10.7 µM | 340,000 compounds, 0.15% hits | recombinant ERAP1, Leu-AMC fluorescence, 60 min | Q9NZ08;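 active means mean replicate inhibition of at least 30%, or all replicates individually reaching that 30% level; inactive means mean below 30% and not every replicate reaching it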;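 further: 0% = neutral control wells and 100% = L-leucinethiol positive control wells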
SIRT5 block: inhibitors of human sirtuin-5 desuccinylase; Purified SirT5, succinyl-peptide AMC, trypsin-coupled fluorescence; inhibition, % at 15 µM; 330,000 compounds, 1.1% hits; in the data active means inhibition above about 15%; inconclusive means no clear call, values can overlap the other calls
E-sel inducer: E-selectin induction on HUVECs; P16581; HUVEC E-selectin immunofluorescence imaging; normalized: neutral wells 0, TNF-alpha wells 100; activation, % at 7.58 µM; 260,000 compounds, 0.37% hits;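 active means mean E-selectin-positive cell signal at least 10% of the positive control, reached in at least 60% of replicates, without over 20% cell loss; inconclusive means no rule given, readout overlaps actives, possibly toxicity-flagged; inactive means the rest, including those meeting only one limit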
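System: HUVEC, human umbilical vein endothelial cells; quantity: 3,000 cells/well; buffer or medium: EGM-2 medium, gelatin-coated wells; dosing: single-point compound dose; detection: immunofluorescence imaging; evaluation: % PE-positive cells; benchmarks: TNF-alpha, DMSO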
* marks the source's active call; other numbers are inactive results; ? = inconclusive; . = no result given; ! = not confirmed by another sample.

SMILES	DENV2 CPE rescue	PglD DTNB	ERAP1 HTS inh	SIRT5 block	E-sel inducer
CC[C@H]1c2[nH]c3ccccc3c2C[C@H]2C(=O)N(c3ccc(F)cc3)C(=O)N21	57*	-1	1	0	.
CN1CCN(S(=O)(=O)c2ccc(C3CCCCC3)cc2)CC1	6	-1	96*	-2	0
O=C(Cc1ccc(-c2ccccc2)cc1)NNC(=S)NCc1ccco1	0	.	-1	-6	.
Cc1cccc(C(=O)N2CCC(=O)N([C@H](COCc3ccc(Cl)cc3)Cc3ccccc3)CC2)c1	125*	.	.	6	-1
COc1ccc(NC(=O)N[C@H]2C=C[C@@H](CC(=O)NC3CCCCC3)O[C@@H]2CO)cc1	-2	-1	-1	2	0
Cc1noc(C)c1S(=O)(=O)Nc1ccc2c(c1)C(=O)N([C@@H](C)CO)C[C@@H](C)[C@H](CN(C)S(=O)(=O)c1ccccc1)O2	-2	1	3	0	0
CC1C/C(=N\Nc2ccc(S(N)(=O)=O)cc2[N+](=O)[O-])CC(C)(C)C1 (stereo not drawn)	.	-5	.	.	.
CCCn1c(CN2CCN(C(=O)OCC)CC2)nc2cc(NC(=O)C(C)C)ccc21	2	-1	-3	3	0
O=C(NCC[C@@H]1CC[C@H](NC(=O)c2ccccc2F)[C@@H](CO)O1)c1ccc2c(c1)OCO2	?	3	-2	16*	-1
Cc1cccc(NC(=O)CSc2nnnn2C2CCCC2)c1	?	2	2	-1	.
O=C1NC[C@@H](CCCCN2CCN(Cc3ccccc3)C(=O)C2=O)N(CCC2CCCCC2)C1=O	21*	.	-1	1	.
CCOC(=O)C1(Cc2ccccc2C)CCCN(Cc2ccc(NC(C)=O)cc2)C1 (stereo not drawn)	10	.	-3	-3	0
CCCC(=O)Nc1ccc2c(c1)OC[C@H](C)N(CCC(F)(F)F)C[C@H](C)[C@@H](OC)CN(C)C2=O	31*	.	4	0	0
COc1ccccc1CCC(=O)Nc1ccc2c(c1)c(=O)n(C)n2C	-7	-6	38*	-23	-1
O=C(c1cncc(Br)c1)N1CCN(S(=O)(=O)c2ccccc2C(F)(F)F)CC1	4	.	-1	0	33*
C[C@@H]1CCCCO[C@H](CN(C)S(=O)(=O)c2ccc(F)cc2)[C@@H](C)CN([C@@H](C)CO)C(=O)c2cc(NC(=O)c3ccncc3)ccc2O1	13	0	0	0	.
CSc1ccccc1C(=O)N1CCN(c2cccc(Cl)c2)CC1	0	.	3	1	.
C[C@H]1CCCCO[C@H](CN(C)Cc2ccccc2)[C@@H](C)CN([C@@H](C)CO)C(=O)c2cc(NS(=O)(=O)c3ccc(F)cc3)ccc2O1	29*	-1	1	-1	.
CCOc1cc(C(=O)OC(C)C(=O)Nc2ccc(NC(C)=O)cc2)ccc1OCC(=O)N1CCCCC1 (stereo not drawn)	-3	-4	6	-12	?
COC(=O)CN1C(=O)[C@H]2[C@@H](/C=C/c3ccccc3)N3C(=O)CN(Cc4ccccc4)C(=O)[C@@]3(C)[C@H]2C1=O	50*	0	.	.	0
CN(C)C(=O)C[C@H]1CC[C@H]2[C@@H](COc3ccc(NC(=O)c4cnccn4)cc3C(=O)N2C)O1	60*	-1	-2	3	0
Cc1cc(C)n(CCNC(=O)CCc2nnc(CCc3ccccc3)o2)n1	-4	-7	-4	15*	0
CN1CCC(N(C)S(=O)(=O)c2ccc(NC(=O)COc3ccc(Br)cc3Cl)cc2)CC1	-9	.	-2	0	.
COc1cc(/C=C2/C(C)=C(C#N)c3nc(N)c(C#N)c(C)c32)ccc1OCC(=O)O	-3	.	1	9	1
COC(=O)C[C@@H]1C=C[C@@H](NS(=O)(=O)c2ccc(OC)cc2)[C@@H](CO)O1	23*!	2	-1	2	0
CNC[C@H]1Oc2ccc(NC(=O)C3CCCCC3)cc2CC(=O)N([C@H](C)CO)C[C@@H]1C	90*!	2	-4	1	0
COc1ccc(S(=O)(=O)N2CCC(C(=O)NCCC(=O)NCc3ccccn3)CC2)cc1	36*	6	-5	-3	1
